As usually defined, the IC50 is the concentration that inhibits the measured activity by half.

The results in this text go back to ChEMBL document CHEMBL3867443, “Polyprenylated Tetraoxygenated Xanthones from the Roots of Hypericum monogynum and Their Neuroprotective Activities” (J Nat Prod, 2016).

The source made the active and inactive calls. The rule behind the calls is not given here.

One data set is filed under the species Rattus norvegicus. The experiment in a line: Cytotoxicity against rat PC12 cells at 25 uM by MTT assay. It counts as toxicity, cell-based. Conditions: pc-12, 25 µM. A digest of the protocol: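 PC12 cells in DMEM with 10% FBS, 5% horse serum and penicillin/streptomycin, 37 °C, 5% CO2. Seeded at 2 × 10^4 cells/well and exposed to compound at 25.00 μM. Viability was read by MTT.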

A short description of data set [1]: Neuroprotective activity in rat PC12 cells assessed as reduction in corticosterone-induced lesions by measuring cell viability at 12.5 uM pretreated for 24 hrs followed by corticosterone-challenge after 48 hrs by MTT assay. In kind it is functional, cell-based. As to conditions: PC-12. Summed up:
(§1)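 PC12 cells seeded at 2 × 10^4 cells/well and pretreated 24 h with compound, then 200 μM corticosterone for 48 h. Fluoxetine 12.50 μM was the positive control. MTT absorbance read at 570 nm with 630 nm reference. Viability given as % of untreated control, mean ± SEM of three independent experiments, compared by ANOVA.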

A short description of data set [2]: Cytotoxicity against […] BV2 cells assessed as cell viability by MTT assay relative to control. It counts as toxicity, cell-based, BV-2. As to conditions: mouse, read-out: Activity. Also noted: concentration or dose not given beside the values. Summed up: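 BV2 microglia in DMEM with 10% heat-inactivated FBS and penicillin/streptomycin, 37 °C, 5% CO2. Viability was read by MTT in the cells used for the NO assay, which received 2 h compound pretreatment and then LPS at 100 ng/mL final for 18 h.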

Data set [3] in a line: Neuroprotective activity in rat PC12 cells assessed as reduction in corticosterone-induced lesions by measuring cell viability at 25 uM pretreated for 24 hrs followed by corticosterone-challenge after 48 hrs by MTT assay. In kind it is functional, cell-based. Conditions: PC-12. A digest of the protocol:
as §1

In another data set the test system is BV-2. Put plainly: Inhibition of LPS-induced NO production in […] preincubated for 2 hrs followed by LPS-stimulation measured after 18 hrs by Griess assay. In kind it is functional, cell-based. As to conditions: Mus musculus. A digest of the protocol:
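BV2 cells seeded at 2.5 × 10^5 cells/mL and preincubated 2 h with compound, then LPS at 100 ng/mL final for 18 h. Supernatant was mixed 1:1 with Griess reagent for 10 min at room temperature and read at 540 nm. Inhibition = (AL − A0 − AC)/(AL − A0) × 100. IC50 reported as mean ± SEM of three independent experiments. L-NMMA was the positive control.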
(Nitrite, measured by Griess reagent, commonly stands in for NO production.)

Data set [4] is described as follows: Neuroprotective activity in rat PC12 cells assessed as reduction in corticosterone-induced lesions by measuring cell viability at 6.25 uM pretreated for 24 hrs followed by corticosterone-challenge after 48 hrs by MTT assay. It counts as functional, cell-based. As to conditions: PC-12. Summed up: as §1
(In general: Tetrazolium assays rely on reduction of a dye to a coloured formazan, in cell work by metabolically active cells.)

Another data set concerns PC-12. Put plainly: Decrease in corticosterone-induced intracellular calcium level in rat PC12 cells at 6.25 to 25 uM pretreated for 24 hrs followed by corticosterone-challenge after 48 hrs by Fluo-3AM dye-based flow cytometry. It counts as functional, cell-based. A digest of the protocol:
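PC12 cells were pretreated 24 h with compound (6.25, 12.50, 25.00 μM) or fluoxetine 12.50 μM, then exposed to 200 μM corticosterone for 48 h. Cells were loaded with Fluo-3 AM and analysed by flow cytometry. Results are mean fluorescence intensity relative to vehicle control, mean ± SEM, n = 3.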
In general terms: Calcium flux is commonly read through the fluorescence of an indicator in the cells.

As to `C=C(C)C(CC=C(C)C)Cc1c(O)cc(O)c2c(=O)c3ccc(O)c(O)c3oc12` (centres undefined), the Activity result is “Non-Toxic” in the data set listed under Rattus norvegicus, 78.1% in data set [1], 84.1% in data set [3] and 60.7% in data set [4]. In addition, in data set [2], the viability is above 90%. This compound also returned an IC50 in the data set on BV-2 of 8.35 µM.
`CNC(=N)NCCC[C@H](N)C(=O)O` [TILARGININE] yielded a half-maximal inhibitory concentration (IC50) in the data set with BV-2 of 39.3 µM.
Regarding `CNCCC(Oc1ccc(C(F)(F)F)cc1)c1ccccc1` (centres undefined), the Activity in data set [1] came to 70.5%.
For the compound `C[C@]12C[C@H](O)[C@H]3[C@@H](CCC4=CC(=O)CC[C@@]43C)[C@@H]1CC[C@@H]2C(=O)CO`, the Activity in data set [3] is 52.8%.
For `C=C(C)[C@H](CC=C(C)C)Cc1c(O)c(C[C@@H](CC=C(C)C)C(=C)C)c2oc3c(O)c(O)ccc3c(=O)c2c1O`, the Activity result in the data set filed under Rattus norvegicus was “Non-Toxic”; in data set [1] it was 83.8%; in data set [3], 92%; in data set [4], 78.4%. The outcome in the data set on PC-12 was Active. The viability in data set [2] is above 90%. This compound also came in with an IC50 in the data set on BV-2 of 7.47 µM.
As for `C=C(C)C(CC=C(C)C)Cc1c2c(c(O)c3c(=O)c4ccc(O)c(O)c4oc13)C=CC(C)(C)O2` (centres undefined), the Activity result in the data set filed under Rattus norvegicus is “Non-Toxic”; in data set [1], 71.2%; in data set [3] it was 65.4%; in data set [4], 64.8%. Moreover, the viability in data set [2] is above 90%. The compound further yielded an IC50 in the data set on BV-2 above 50 µM.
With `C=C(C)C(CC=C(C)C)Cc1c(O)c(CC=C(C)C)c(O)c2c(=O)c3ccc(O)c(O)c3oc12` (centres undefined), the Activity result was “Non-Toxic” in the data set filed under Rattus norvegicus, 60.2% in data set [1], 66% in data set [3] and 57.5% in data set [4]. The viability in data set [2] was above 90%. In the data set with BV-2, this compound showed an IC50 of 5.66 µM.
In the case of `C=C(C)[C@H](CC=C(C)C)Cc1c(O)cc2oc3c(O)c(O)ccc3c(=O)c2c1O`, the Activity result in the data set filed under Rattus norvegicus was “Non-Toxic”; in data set [1], 78.8%; in data set [3], 85.9%; in data set [4], 75.2%. Also, the viability in data set [2] was above 90%. For the same compound, in the data set with BV-2, inhibition was half-maximal at 9.6 µM (IC50).
